Measurements from ChEMBL document CHEMBL4251638, “Amino acid conjugated antimicrobial drugs: Synthesis, lipophilicity- activity relationship, antibacterial and urease inhibition activity” (Eur J Med Chem, 2018).
≈ marks a conversion by molar mass, not a printed value. Calls of active or inactive are those of the source. The rule behind the calls is not given here.

Columns and labels:
Escherichia coli = test: Antibacterial activity against Escherichia coli ATCC 25922 after overnight incubation by microbroth dilution method; assay type: functional
Method in brief: (§1)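 Strains grown on nutrient agar, 37°C, 24 h. Inoculum from colony in nutrient broth, 24 h at 37°C, adjusted to McFarland 0.5, about 5 × 10^4 CFU/ml per well. DMSO stocks (4 mg/mL) serially diluted in nutrient broth to final 256 to 0.16 µg/mL. Incubated overnight at 37°C. MIC90 is the lowest concentration inhibiting growth. DMSO 1% final as negative control. Run in triplicate.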

Pseudomonas aeruginosa = test: Antibacterial activity against Pseudomonas aeruginosa ATCC 15442 after overnight incubation by microbroth dilution method; assay type: functional; method in brief: as §1
Staphylococcus aureus = test: Antibacterial activity against Staphylococcus aureus ATCC 6538 after overnight incubation by microbroth dilution method; assay type: functional; method in brief: as §1
Bacillus spizizenii = test: Antibacterial activity against Bacillus subtilis ATCC 6633 after overnight incubation by microbroth dilution method; assay type: functional; method in brief: as §1
Salmonella typhimurium [1] = test: Antibacterial activity against Salmonella typhimurium ATCC 14028 after overnight incubation by microbroth dilution method; assay type: functional, Salmonella enterica subsp. enterica serovar Typhimurium; settings: Salmonella enterica
[2] = Inhibition of Bacillus pasteurii urease using urea as substrate measured after 20 mins by phenol reagent based assay; set-up: species or system Sporosarcina pasteurii
Method in brief: (§2)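 Indophenol method. Enzyme incubated with compound in buffer containing 100 mM urea at 30 °C for 20 min. Phenol reagent (1% w/v phenol, 0.005% w/v sodium nitroprusside) then alkali reagent (0.5% w/v NaOH, 0.1% v/v […]) added. Absorbance read at 630 nm as change per min. Thiourea was the reference inhibitor.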

Sporosarcina pasteurii = test: Inhibition of Bacillus pasteurii urease using urea as substrate measured after 20 mins by phenol reagent based assay relative to control; method in brief: as §2
Salmonella typhimurium [3] = settings: Salmonella enterica subsp. enterica serovar Typhimurium; ATCC 14028

SMILES	MIC90 (Escherichia coli)	MIC90 (Pseudomonas aeruginosa)	MIC90 (Staphylococcus aureus)	MIC90 (Bacillus spizizenii)	MIC90 (Salmonella typhimurium [1]) [µM]	IC50 [2] [µM]	inhibition (Sporosarcina pasteurii) [%]	MIC90 (Salmonella typhimurium [3])
COc1cc(Cc2cnc(N)nc2NC(=O)C(N)Cc2ccccc2)cc(OC)c1OC (configuration not stated)	73.1 µM (≈ 32 µg/mL)	73.1 µM (≈ 32 µg/mL)	244 µM (≈ 107 µg/mL)	244 µM (≈ 107 µg/mL)	97.4 (≈ 42.6 µg/mL)	31.3		
COc1cc(Cc2cnc(N)nc2N)cc(OC)c1OC [TRIMETHOPRIM]	55.1 µM (≈ 16 µg/mL)		22.7 µM (≈ 6.59 µg/mL)					
Cc1ncc([N+](=O)[O-])n1CCO	inactive	inactive	inactive	inactive			13	
COc1cc(Cc2cnc(N)nc2NC(=O)C(N)Cc2c[nH]c3ccccc23)cc(OC)c1OC (configuration not stated)	67.1 µM (≈ 32 µg/mL)	67.1 µM (≈ 32 µg/mL)	134 µM (≈ 64 µg/mL)	224 µM (≈ 107 µg/mL)	55.8 (≈ 26.6 µg/mL)	35.1		
NC(Cc1ccccc1)C(=O)NNC(=O)c1ccncc1 (configuration not stated)	inactive	inactive	inactive	inactive		21.1		inactive
COc1nc(OCCn2c([N+](=O)[O-])cnc2C)nc(OC(=O)C(N)Cc2c[nH]c3ccccc23)n1 (configuration not stated)	2 µM (≈ 0.965 µg/mL)	4 µM (≈ 1.93 µg/mL)	16.5 µM (≈ 7.96 µg/mL)	13 µM (≈ 6.27 µg/mL)	6.8 (≈ 3.28 µg/mL)	16.3		
Cc1ncc([N+](=O)[O-])n1CCOC(=O)C(N)C(C)C (configuration not stated)	473 µM (≈ 128 µg/mL)	474 µM (≈ 128 µg/mL)	118 µM (≈ 32 µg/mL)	158 µM (≈ 42.7 µg/mL)	632 (≈ 171 µg/mL)	29.5		
COc1nc(OC(=O)C(N)Cc2c[nH]c3ccccc23)nc(Oc2c(OC)cc(Cc3cnc(N)nc3N)cc2OC)n1 (configuration not stated)	1.1 µM (≈ 0.646 µg/mL)	1.4 µM (≈ 0.823 µg/mL)	3.4 µM (≈ 2 µg/mL)	6.8 µM (≈ 4 µg/mL)	2.3 (≈ 1.35 µg/mL)	11.5		
COc1nc(NNC(=O)c2ccncc2)nc(OC(=O)C(N)C(C)C)n1 (configuration not stated)	59 µM (≈ 21.3 µg/mL)	74 µM (≈ 26.7 µg/mL)	118 µM (≈ 42.6 µg/mL)	177 µM (≈ 64 µg/mL)	74 (≈ 26.7 µg/mL)	29.3		
NC(N)=S [THIOUREA]						21		
COc1nc(NNC(=O)c2ccncc2)nc(OC(=O)C(N)Cc2c[nH]c3ccccc23)n1 (configuration not stated)	36 µM (≈ 16.1 µg/mL)	60 µM (≈ 26.9 µg/mL)	47.5 µM (≈ 21.3 µg/mL)	71 µM (≈ 31.8 µg/mL)	36 (≈ 16.1 µg/mL)	37.3		
NNC(=O)c1ccncc1	inactive	inactive	inactive	inactive				inactive
NC(Cc1c[nH]c2ccccc12)C(=O)NNC(=O)c1ccncc1 (configuration not stated)	528 µM (≈ 171 µg/mL)	660 µM (≈ 213 µg/mL)	98.9 µM (≈ 32 µg/mL)	98.9 µM (≈ 32 µg/mL)	792 (≈ 256 µg/mL)	37		
Cc1ncc([N+](=O)[O-])n1CCOC(=O)C(N)Cc1c[nH]c2ccccc12 (configuration not stated)	74.4 µM (≈ 26.6 µg/mL)	119 µM (≈ 42.6 µg/mL)	179 µM (≈ 64 µg/mL)	239 µM (≈ 85.4 µg/mL)	89.5 (≈ 32 µg/mL)	13.6		
COc1nc(NNC(=O)c2ccncc2)nc(OC(=O)C(N)Cc2ccccc2)n1 (configuration not stated)	52 µM (≈ 21.3 µg/mL)	65 µM (≈ 26.6 µg/mL)	104 µM (≈ 42.6 µg/mL)	156 µM (≈ 63.9 µg/mL)	78 (≈ 31.9 µg/mL)	31		
CC(C)C(N)C(=O)NNC(=O)c1ccncc1 (configuration not stated)	inactive	inactive	inactive	inactive		48.6		inactive
Cc1ncc([N+](=O)[O-])n1CCOC(=O)C(N)Cc1ccccc1 (configuration not stated)	201 µM (≈ 64 µg/mL)	268 µM (≈ 85.3 µg/mL)	50.3 µM (≈ 16 µg/mL)	83.6 µM (≈ 26.6 µg/mL)	201 (≈ 64 µg/mL)	27.4		

Results, then the compound that gave them:

MIC90 (Escherichia coli)	MIC90 (Pseudomonas aeruginosa)	MIC90 (Staphylococcus aureus)	MIC90 (Bacillus spizizenii)	MIC90 (Salmonella typhimurium [1]) [µM]	IC50 [2] [µM]	inhibition (Sporosarcina pasteurii) [%]	MIC90 (Salmonella typhimurium [3])	SMILES
53.2 µM (≈ 32 µg/mL)	53.2 µM (≈ 32 µg/mL)	213 µM (≈ 128 µg/mL)	213 µM (≈ 128 µg/mL)	53.2 (≈ 32 µg/mL)	12			COc1nc(Nc2nc(N)ncc2Cc2cc(OC)c(OC)c(OC)c2)nc(OC(=O)C(N)Cc2c[nH]c3ccccc23)n1 (configuration not stated)
7.4 µM (≈ 3.28 µg/mL)	9 µM (≈ 3.99 µg/mL)	24 µM (≈ 10.6 µg/mL)	18 µM (≈ 7.98 µg/mL)	18 (≈ 7.98 µg/mL)	11.4			COc1nc(OCCn2c([N+](=O)[O-])cnc2C)nc(OC(=O)C(N)Cc2ccccc2)n1 (configuration not stated)
47.3 µM (≈ 26.6 µg/mL)	28.4 µM (≈ 16 µg/mL)	303 µM (≈ 171 µg/mL)	228 µM (≈ 128 µg/mL)	56.8 (≈ 32 µg/mL)	13.8			COc1nc(Nc2nc(N)ncc2Cc2cc(OC)c(OC)c(OC)c2)nc(OC(=O)C(N)Cc2ccccc2)n1 (configuration not stated)
0.6 µM (≈ 0.502 µg/mL)	0.3 µM (≈ 0.251 µg/mL)	0.6 µM (≈ 0.502 µg/mL)	0.6 µM (≈ 0.502 µg/mL)					CC[C@H]1OC(=O)[C@H](C)[C@@H](O[C@H]2C[C@@](C)(OC)[C@@H](O)[C@H](C)O2)[C@H](C)[C@@H](O[C@@H]2O[C@H](C)C[C@H](N(C)C)[C@H]2O)[C@](C)(O)C[C@@H](C)/C(=N\OCOCCOC)[C@H](C)[C@@H](O)[C@]1(C)O [ROXITHROMYCIN]
67.3 µM (≈ 26.6 µg/mL)	54 µM (≈ 21.4 µg/mL)	81 µM (≈ 32 µg/mL)	81 µM (≈ 32 µg/mL)	81 (≈ 32 µg/mL)	19.5			COc1nc(OCCn2c([N+](=O)[O-])cnc2C)nc(OC(=O)C(N)C(C)C)n1 (configuration not stated)
6.6 µM (≈ 3.3 µg/mL)	6.6 µM (≈ 3.3 µg/mL)	10.6 µM (≈ 5.31 µg/mL)	7.9 µM (≈ 3.95 µg/mL)	15.9 (≈ 7.96 µg/mL)	6.23			COc1nc(OC(=O)C(N)C(C)C)nc(Oc2c(OC)cc(Cc3cnc(N)nc3N)cc2OC)n1 (configuration not stated)
164 µM (≈ 64 µg/mL)	137 µM (≈ 53.3 µg/mL)	82.2 µM (≈ 32 µg/mL)	68.3 µM (≈ 26.6 µg/mL)	219 (≈ 85.3 µg/mL)	52.4			COc1cc(Cc2cnc(N)nc2NC(=O)C(N)C(C)C)cc(OC)c1OC (configuration not stated)
30.2 µM (≈ 10 µg/mL)	30.2 µM (≈ 10 µg/mL)	30.2 µM (≈ 10 µg/mL)	30.2 µM (≈ 10 µg/mL)					O=C(O)c1cn(C2CC2)c2cc(N3CCNCC3)c(F)cc2c1=O [CIPROFLOXACIN]
3.6 µM (≈ 1.97 µg/mL)	6 µM (≈ 3.29 µg/mL)	12 µM (≈ 6.58 µg/mL)	19.3 µM (≈ 10.6 µg/mL)	7.3 (≈ 4 µg/mL)	8.33			COc1nc(OC(=O)C(N)Cc2ccccc2)nc(Oc2c(OC)cc(Cc3cnc(N)nc3N)cc2OC)n1 (configuration not stated)
62.2 µM (≈ 32 µg/mL)	51.7 µM (≈ 26.6 µg/mL)	166 µM (≈ 85.3 µg/mL)	124 µM (≈ 64 µg/mL)	82.8 (≈ 42.6 µg/mL)	19.3			COc1nc(Nc2nc(N)ncc2Cc2cc(OC)c(OC)c(OC)c2)nc(OC(=O)C(N)C(C)C)n1 (configuration not stated)
